The record followed here is PMC6830765 (Innate Immunity, 2017).

One data set is described as follows: MTT assay, CHME3. In kind it is cell-based, human. The following applies: human, CHME3 microglia cells. An outline of the steps: (§1)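 MTT (thiazolyl blue tetrazolium bromide) assay on LPS-inflamed CHME3 or SVG cells, fourth passage. […] Read-out is percent viable cells, plus a growth-inhibitory IC50 (concentration halving cell growth) for each cell line.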
In general terms: Tetrazolium dyes change colour on reduction, which living cells bring about.

A further data set concerns human microglia (CHME3). As to the kind of experiment: MTT assay, CHME3. In kind it is cell-based. The following applies: Homo sapiens, Microglia, read-out: IC50, half concentration of druggable compound to inhibit cell growth. The gist of the method:
as §1

A further data set can be described thus: MTT assay, SVG. The following applies: human, SVG astrocyte cells. In kind it is cell-based, human. The gist of the method: as §1
The test system of data set [1] is astrocyte (SVG) cell-line. In words: MTT assay, SVG. The following applies: Homo sapiens, Astrocyte, read-out: IC50, half concentration of druggable compound to inhibit cell growth. In kind it is cell-based, human. An outline of the steps:
as §1

In data set [2] the test system is IL-12. As to the kind of experiment: IL-12 ELISA, LPS-treated CHME3. In kind it is cell-based, human. The following applies: selected dose. An outline of the steps:
(§2)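 Human microglia (CHME3) and astrocyte (SVG) lines at fourth passage, inflamed with LPS. […] IL-12 or IFN-γ released into the extracellular medium was quantified with human ELISA kits 12 and 24 h after drug treatment. Controls were inflamed untreated cells and market-drug (Disprin)-treated cells.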

Data set [3] has as its system IL-12. In words: IL-12 ELISA, LPS-treated SVG. The following applies: selected dose. Type of data set: cell-based, human. An outline of the steps: as §2
For orientation: An ELISA detects its analyte on a solid surface through an enzyme-linked reagent.

Data set [4] relates to IFN-γ. As to the kind of experiment: IFN-γ ELISA, LPS-treated CHME3. The following applies: selected dose. In kind it is cell-based, human. An outline of the steps:
as §2

For data set [5], the system named is IFN-γ. In words: IFN-γ ELISA, LPS-treated SVG. In kind it is cell-based, human. The following applies: selected dose. The gist of the method: as §2

The viability is a per cent measure of how many cells are alive, often set against a control. Turning to `O=C(/C=C/C=C/c1ccc2c(c1)OCO2)N(CCCO[N+](=O)[O-])c1ccc(CO)cc1` [PA-3′k, 3-((2 E,4 E)-5-(benzo[d][1,3]dioxol-5-yl)-N-(4-(hydroxymethyl)phenyl)penta-2,4-dienamido)propyl nitrate], the viability at 24 h in the data set “MTT assay, CHME3” came to 86.1 ± 2.57%; in the data set “MTT assay, SVG”, 89.1 ± 1.96%. Besides, the IC50 with human microglia (CHME3) was found to be 0.0678 µg/mL; in data set [1], 0.0679 µg/mL. Further, the IL-12 quantification in the data set with IL-12 [2] (12 h after drug treatment) is 81.68 ± 4.00; in the data set on IL-12 [2] (24 h after drug treatment) it was 101.88 ± 5.22; in the data set on IL-12 [3] (12 h after drug treatment) it was 88.11 ± 2.80; with IL-12 [3] (24 h after drug treatment), 96.37 ± 2.95. Besides, the IFN-γ quantification in the data set with IFN-γ [4] (12 h after drug treatment) is 46.35 ± 3.58; with IFN-γ [4] (24 h after drug treatment), 54.86 ± 3.41; in the data set with IFN-γ [5] (12 h after drug treatment) it was 42.57 ± 3.58; in the data set with IFN-γ [5] (24 h after drug treatment), 55.81 ± 2.89.
